Values after ≈ are worked out from the molar mass of the structure shown. Active and inactive are the calls of the source. The calls are words filed in the database; no cut-off is given here.
Key:
[1] = Inhibition of Escherichia coli NAD-dependent DNA ligase
[2] = test system: Staphylococcus aureus; assay: Antibacterial activity against wild type Staphylococcus aureus ATCC 29213 by CLSI dilution method; format: functional
[3] = biological target: T1, Dihydrofolate reductase (Homo sapiens) (UniProt P00374); assay: Inhibition of human DHFR
T1 sequence (whole entry): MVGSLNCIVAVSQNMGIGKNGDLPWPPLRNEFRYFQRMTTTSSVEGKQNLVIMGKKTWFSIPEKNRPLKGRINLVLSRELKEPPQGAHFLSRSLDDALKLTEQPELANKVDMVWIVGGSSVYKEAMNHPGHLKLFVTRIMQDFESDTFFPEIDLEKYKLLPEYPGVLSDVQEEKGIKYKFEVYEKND

[4] = test system: Escherichia coli; assay: Antibacterial activity against tolC/rfaC-deficient Escherichia coli harboring ligA251 mutant; format: functional
Method in brief: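 MIC read-out. The E. coli strain carries only the ligA251 allele (L15F exchange), which gives more than 20-fold reduced ligation activity and sensitizes it to LigA inhibitors.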

[5] = test system: Escherichia coli; assay: Antibacterial activity against tolC/rfaC-deficient Escherichia coli; format: functional
[6] = test system: Haemophilus influenzae; assay: Antibacterial activity against wild type Haemophilus influenzae A921 by CLSI dilution method; format: functional
[7] = Inhibition of Streptococcus pneumoniae NAD-dependent DNA ligase assessed as equilibrium dissociation constant
[8] = biological target: DNA ligase 1 (Homo sapiens) (UniProt P18858); assay: Inhibition of human DNA Ligase 1
[9] = test system: Streptococcus pneumoniae; assay: Antibacterial activity against wild type Streptococcus pneumoniae A-216 by CLSI dilution method; format: functional

Chain of DNA ligase 1 (Homo sapiens) (P18858 whole entry): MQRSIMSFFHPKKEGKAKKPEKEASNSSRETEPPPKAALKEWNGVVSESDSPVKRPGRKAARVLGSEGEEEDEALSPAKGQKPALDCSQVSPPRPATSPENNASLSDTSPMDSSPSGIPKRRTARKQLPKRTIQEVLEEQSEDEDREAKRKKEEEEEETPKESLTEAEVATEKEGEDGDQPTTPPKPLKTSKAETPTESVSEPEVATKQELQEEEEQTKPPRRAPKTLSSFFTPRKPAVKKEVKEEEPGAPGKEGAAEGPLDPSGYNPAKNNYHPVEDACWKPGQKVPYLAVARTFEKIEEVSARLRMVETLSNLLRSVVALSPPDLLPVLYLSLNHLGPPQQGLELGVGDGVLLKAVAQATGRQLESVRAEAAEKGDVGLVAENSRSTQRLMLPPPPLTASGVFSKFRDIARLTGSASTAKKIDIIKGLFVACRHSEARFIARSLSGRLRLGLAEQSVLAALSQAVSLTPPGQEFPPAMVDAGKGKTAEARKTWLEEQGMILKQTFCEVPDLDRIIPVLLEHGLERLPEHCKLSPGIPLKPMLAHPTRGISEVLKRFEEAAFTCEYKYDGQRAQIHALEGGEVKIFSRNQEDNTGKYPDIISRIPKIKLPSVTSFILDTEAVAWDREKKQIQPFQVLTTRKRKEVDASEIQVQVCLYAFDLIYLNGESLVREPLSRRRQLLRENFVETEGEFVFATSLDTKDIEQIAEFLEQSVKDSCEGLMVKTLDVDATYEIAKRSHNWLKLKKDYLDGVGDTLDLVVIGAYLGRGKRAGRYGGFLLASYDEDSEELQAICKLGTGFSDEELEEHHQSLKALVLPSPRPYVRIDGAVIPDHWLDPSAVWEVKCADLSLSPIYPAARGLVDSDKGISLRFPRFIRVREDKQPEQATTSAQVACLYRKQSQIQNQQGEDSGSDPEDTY

Structure (SMILES)	IC50 [1] [nM]	MIC [2] [µg/mL]	inhibition [3]	MIC [4] [µg/mL]	MIC [5] [µg/mL]	MIC [6] [µg/mL]	Kd [7] [nM]	inhibition [8]	MIC [9] [µg/mL]
NC(=O)c1cc2c(N3CC[C@@H](N)C3)c(Br)c(C(F)(F)F)nc2nc1N	1000	> 16	inactive	1 (≈ 2.39 µM)	> 16	8 (≈ 19.1 µM)	86	inactive	> 16
NC(=O)c1cc2c(N3CCC(O)CC3)c(Br)c(C(F)(F)F)nc2nc1N	700	> 16	inactive	0.25 (≈ 0.576 µM)	8 (≈ 18.4 µM)	> 16	39	inactive	16 (≈ 36.8 µM)
Cc1cc(C(F)(F)F)nc2nc(N)c(C(N)=O)cc12	500	8 (≈ 29.6 µM)	inactive	0.25 (≈ 0.925 µM)	4 (≈ 14.8 µM)	0.5 (≈ 1.85 µM)	48	inactive	> 16
NC(=O)c1cc2c(N3CC(O)C3)c(Br)c(C(F)(F)F)nc2nc1N	500	16 (≈ 39.4 µM)	inactive	0.125 (≈ 0.308 µM)	4 (≈ 9.85 µM)	4 (≈ 9.85 µM)	43	inactive	> 16
Cc1cc2cc(C(N)=O)c(N)nc2nc1C(F)(F)F	500	4 (≈ 14.8 µM)	inactive	0.063 (≈ 0.233 µM)	0.5 (≈ 1.85 µM)	0.25 (≈ 0.925 µM)	48	inactive	8 (≈ 29.6 µM)
CC(C)(C)OC(=O)N1CC(c2nc3nc(N)c(C(N)=O)cc3cc2Br)C1	> 5000	> 16	inactive		> 16	> 16	2610	inactive	> 16
Cc1c(Cc2ccncc2)c(Cl)nc2nc(N)c(C(N)=O)cc12	1000	> 16	inactive	0.25 (≈ 0.763 µM)	> 16	2 (≈ 6.1 µM)	118	inactive	8 (≈ 24.4 µM)
NC(=O)c1cc2cc(C3CCCC3)c(C(F)(F)F)nc2nc1N	2500	> 16	inactive	4 (≈ 12.3 µM)	> 16	16 (≈ 49.3 µM)	150	inactive	16 (≈ 49.3 µM)
CC(C)(C)c1nc2nc(N)c(C(N)=O)cc2cc1Br	300	4 (≈ 12.4 µM)	inactive	0.25 (≈ 0.774 µM)	8 (≈ 24.8 µM)	2 (≈ 6.19 µM)	77	inactive	8 (≈ 24.8 µM)
C=Cc1cc2cc(C(N)=O)c(N)nc2nc1C(F)(F)F	400	2 (≈ 7.09 µM)	inactive	0.125 (≈ 0.443 µM)	8 (≈ 28.3 µM)	1 (≈ 3.54 µM)	89	inactive	> 16
Nc1ccc2c(Cl)cc(C(F)(F)F)nc2n1	25000								
NC(=O)c1cc2cc(CCc3ccccc3)c(C(F)(F)F)nc2nc1N	> 10000	> 16	inactive	32 (≈ 88.8 µM)	> 16	> 16	1220	inactive	> 16
NC(=O)c1cc2c3c(c(Cl)nc2nc1N)CC3	600	16 (≈ 64.3 µM)	inactive	0.25 (≈ 1.01 µM)	8 (≈ 32.2 µM)	8 (≈ 32.2 µM)	152	inactive	> 16
Cc1c(Cc2ccccc2)c(Cl)nc2nc(N)c(C(N)=O)cc12	500	4 (≈ 12.2 µM)	inactive	0.125 (≈ 0.383 µM)	4 (≈ 12.2 µM)	2 (≈ 6.12 µM)	107	inactive	4 (≈ 12.2 µM)
NC(=O)c1cc2ccc(C(F)(F)F)nc2nc1N	500	8 (≈ 31.2 µM)	inactive	0.125 (≈ 0.488 µM)	16 (≈ 62.5 µM)	0.5 (≈ 1.95 µM)	101	inactive	> 16
NC(=O)c1cc2cc(C3CC3)c(C(F)(F)F)nc2nc1N	400	1 (≈ 3.38 µM)	inactive	0.125 (≈ 0.422 µM)	2 (≈ 6.75 µM)	0.5 (≈ 1.69 µM)	83	inactive	16 (≈ 54 µM)
NC(=O)c1cc2cc(CO)c(C(F)(F)F)nc2nc1N	500	> 16	inactive	2 (≈ 6.99 µM)	> 16	2 (≈ 6.99 µM)	389	inactive	> 16
CC(C)c1cc2cc(C(N)=O)c(N)nc2nc1C(F)(F)F	800	16 (≈ 53.6 µM)	inactive	1 (≈ 3.35 µM)	> 16	8 (≈ 26.8 µM)	152	inactive	> 16
NC(=O)c1cc2c(N3CC[C@@H](O)C3)c(Br)c(C(F)(F)F)nc2nc1N	700	8 (≈ 19 µM)	inactive	0.125 (≈ 0.297 µM)	4 (≈ 9.52 µM)	8 (≈ 19 µM)	31	inactive	8 (≈ 19 µM)
NCc1cc(C(F)(F)F)nc2nc(N)c(C(N)=O)cc12	2500	> 16	inactive	1 (≈ 3.51 µM)	> 16	4 (≈ 14 µM)	102	inactive	> 16
CN(CCO)c1c(Br)c(C(F)(F)F)nc2nc(N)c(C(N)=O)cc12	700	8 (≈ 19.6 µM)	inactive	0.5 (≈ 1.22 µM)	> 16	4 (≈ 9.8 µM)	57	inactive	8 (≈ 19.6 µM)
NC(=O)c1cc2cc(Cc3ccccc3)c(C(F)(F)F)nc2nc1N	800	> 16	inactive	0.125 (≈ 0.361 µM)	16 (≈ 46.2 µM)	4 (≈ 11.6 µM)	141	inactive	> 16
COCCc1cc(C(F)(F)F)nc2nc(N)c(C(N)=O)cc12	10000	> 16	inactive	2 (≈ 6.36 µM)	> 16	4 (≈ 12.7 µM)	458	inactive	> 16
NC(=O)c1cc2c(CCO)cc(C(F)(F)F)nc2nc1N	10000	> 16	inactive	1 (≈ 3.33 µM)	> 16	1 (≈ 3.33 µM)	431	inactive	> 16
C=CCc1c(Cl)nc2nc(N)c(C(N)=O)cc2c1C	800	8 (≈ 28.9 µM)	inactive	0.125 (≈ 0.452 µM)	8 (≈ 28.9 µM)	4 (≈ 14.5 µM)	116	inactive	> 16
